Assay results published in ChEMBL document CHEMBL3244252, “Adriamycin analogues. 3. Synthesis of N-alkylated anthracyclines with enhanced efficacy and reduced cardiotoxicity” (J Med Chem, 1979).

Tests used:
[1] = system: L1210; test: Inhibition of DNA synthesis in mouse L1210 cells; type: functional; conditions: read-out: ED50 (the source's name)
How it was run: (§1)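 L1210 leukemia cells. Drugs were first dissolved in Me2SO to a final 1% Me2SO in the assay medium. Inhibition of DNA and RNA synthesis was measured separately and reported as ED50 (50% inhibitory dose, μM). Selectivity is the ratio of the DNA ED50 to the RNA ED50.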

[2] = system: Calf thymus DNA; test: Binding affinity to calf thymus DNA assessed as change in melting temperature; type: nucleic-acid assay; conditions: Bos taurus
How it was run: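 Drug first dissolved in Me2SO to a final 5% Me2SO in the assay medium. DNA binding is read as the shift in DNA melting temperature (ΔTm). ΔTm below 1 is taken as insignificant binding.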

[3] = species: Rattus norvegicus; test: Cardiotoxicity in rat assessed as minimum cumulative cardiotoxic dose by Zbinden test; type: toxicity, organism-based; conditions: in vivo
How it was run: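 Zbinden cardiotoxicity assay in rats. Drug was given cumulatively, with ECG monitoring. Value is the minimum total dose (mg/kg) that causes significant ECG alterations.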

[4] = system: Salmonella typhimurium; test: Toxicity in Salmonella typhimurium TA98 assessed as concentration required to cause mortality per plate; type: organism-based; conditions: salmonella enterica subsp. enterica serovar typhimurium
How it was run: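 Ames plate test with Salmonella typhimurium tester strain TA98. Compounds were tested over ranges from 0–20 up to 0–100 µg/plate, depending on compound. The toxicity level is reported in µg/plate.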

[5] = system: L1210; test: Inhibition of RNA synthesis in mouse L1210 cells; type: functional; conditions: read-out: ED50 (the source's name); how it was run: as §1
[6] = system: Salmonella typhimurium; test: Mutagenicity in Salmonella typhimurium TA98 assessed as number of revertants by Ames test in presence of microsomal activation; type: toxicity, organism-based; conditions: salmonella enterica subsp. enterica serovar typhimurium
How it was run: (§2)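 Ames plate test using Salmonella typhimurium tester strain TA98. Compounds were tested over dose ranges of 0-20 to 0-100 µg/plate, depending on the compound, and the toxicity level per plate was noted. Mutagenicity is expressed as revertants produced per nmol of compound.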

[7] = system: Salmonella typhimurium; test: Mutagenicity in Salmonella typhimurium TA98 assessed as number of revertants by Ames test in absence of microsomal activation; type: toxicity, organism-based; conditions: salmonella enterica subsp. enterica serovar typhimurium; how it was run: as §2
[8] = system: L1210; test: Selectivity ratio of ED50 for inhibition of DNA synthesis in mouse L1210 cells to ED50 for inhibition of RNA synthesis in mouse L1210 cells; type: functional; how it was run: as §1
[9] = system: P388; test: Antitumor activity against mouse P388 cells allografted in CDF/BDF mouse assessed as survival time at 8 mg/kg, ip administered as qd on day 5, 9, 13; type: functional; conditions: route intraperitoneal
[10] = system: P388; test: Antitumor activity against mouse P388 cells allografted in CDF/BDF mouse assessed as survival time at 0.78 mg/kg, ip administered as qd for 1 to 9 days relative to control; type: functional; conditions: route intraperitoneal
[11] = system: P388; test: Antitumor activity against mouse P388 cells allografted in CDF/BDF mouse assessed as survival time at 6.25 mg/kg, ip administered as qd for 1 to 9 days relative to control; type: functional; conditions: route intraperitoneal
[12] = system: P388; test: Antitumor activity against mouse P388 cells allografted in CDF/BDF mouse assessed as survival time at 18.8 mg/kg, ip administered as qd on day 5, 9, 13; type: functional; conditions: route intraperitoneal
[13] = system: P388; test: Antitumor activity against mouse P388 cells allografted in CDF/BDF mouse assessed as survival time at 3.12 mg/kg, ip administered as qd for 1 to 9 days relative to control; type: functional; conditions: route intraperitoneal
[14] = system: P388; test: Antitumor activity against mouse P388 cells allografted in CDF/BDF mouse assessed as survival time at 3.13 mg/kg, ip administered as qd for 1 to 9 days relative to control; type: functional; conditions: route intraperitoneal
[15] = system: P388; test: Antitumor activity against mouse P388 cells allografted in CDF/BDF mouse assessed as survival time at 12.5 mg/kg, ip administered as qd for 1 to 9 days relative to control; type: functional; conditions: route intraperitoneal
[16] = system: P388; test: Antitumor activity against mouse P388 cells allografted in CDF/BDF mouse assessed as survival time at 25 mg/kg, ip administered as qd on day 5, 9, 13; type: functional; conditions: route intraperitoneal
[17] = system: P388; test: Antitumor activity against ip dosed mouse P388 cells allografted in CDF/BDF mouse assessed as survival time administered as qd for 1 to 9 days relative to control; type: functional

SMILES | EC50 [1] [nM] | ΔTm [2] [°C] | MTC [3] [mg/kg] | Activity [4] [µg] | EC50 [5] [nM] | Activity [6] [nmol⁻¹] | Activity [7] | Ratio ED50 [8] | T/C [9] [%] | T/C [10] [%] | T/C [11] [%] | T/C [12] [%] | T/C [13] [%] | T/C [14] [%] | T/C [15] [%] | T/C [16] [%] | T/C [17] [%]
COc1cccc2c1C(=O)c1c(O)c3c(c(O)c1C2=O)C[C@@](O)(C(=O)CO)C[C@@H]3O[C@H]1C[C@H](N(C)C)[C@H](O)[C@H](C)O1.Cl | 620 | 17.5 | 6 | 20 | 120 | 1 | Non-toxic | 5.2 | – | – | – | – | – | – | – | – | –
COc1cccc2c1C(=O)c1c(O)c3c(c(O)c1C2=O)C[C@@](O)(C(=O)CO)C[C@@H]3O[C@H]1C[C@H](N)[C@H](O)[C@H](C)O1 [DOXORUBICIN] | 1500 | 13.4 | 11 | – | 580 | – | – | 2.6 | 159 | 197 | – | – | – | – | – | – | –
COc1cccc2c1C(=O)c1c(O)c3c(c(O)c1C2=O)C[C@@](O)(C(=O)CO)C[C@@H]3O[C@H]1C[C@H](N(Cc2ccccc2)Cc2ccccc2)[C@H](O)[C@H](C)O1.Cl | 110000 | 0 | – | – | 4800 | – | – | 22.8 | – | – | 175 | – | – | – | – | – | –
COc1cccc2c1C(=O)c1c(O)c3c(c(O)c1C2=O)C[C@@](O)(C(C)=O)C[C@@H]3O[C@H]1C[C@H](NCc2ccccc2)[C@H](O)[C@H](C)O1.Cl | 1600 | 10.2 | – | – | 170 | 0.5 | Non-toxic | 9.4 | – | – | – | 184 | 185 | – | – | – | –
CCN(CC)[C@H]1C[C@H](O[C@H]2C[C@](O)(C(=O)CO)Cc3c(O)c4c(c(O)c32)C(=O)c2c(OC)cccc2C4=O)O[C@@H](C)[C@H]1O.Cl | 700 | 14.6 | – | – | 210 | – | – | 3.3 | – | – | – | – | – | 171 | – | – | –
COc1cccc2c1C(=O)c1c(O)c3c(c(O)c1C2=O)C[C@@](O)(C(=O)CO)C[C@@H]3O[C@H]1C[C@H](N2CCCCC2)[C@H](O)[C@H](C)O1.Cl | 700 | 15.4 | – | 20 | 40 | 1 | Non-toxic | 17.5 | – | – | – | – | – | 190 | – | – | –
COc1cccc2c1C(=O)c1c(O)c3c(c(O)c1C2=O)C[C@@](O)(C(=O)CO)C[C@@H]3O[C@H]1C[C@H](NCc2ccccc2)[C@H](O)[C@H](C)O1.Cl | 650 | 11.3 | – | – | 90 | – | – | 7.2 | – | – | – | 190 | – | 185 | – | – | –
COc1cccc2c1C(=O)c1c(O)c3c(c(O)c1C2=O)C[C@@](O)(C(C)O)C[C@@H]3O[C@H]1C[C@H](N(Cc2ccccc2)Cc2ccccc2)[C@H](O)[C@H](C)O1.Cl (stereo not given in full) | 220000 | 0.6 | – | – | 7600 | 0.5 | Non-toxic | 29.1 | – | – | – | – | – | – | 231 | 183 | –
CCCCCCCCCCN[C@H]1C[C@H](O[C@H]2C[C@](O)(C(C)=O)Cc3c(O)c4c(c(O)c32)C(=O)c2c(OC)cccc2C4=O)O[C@@H](C)[C@H]1O.Cl | 3300 | 7 | – | – | 2600 | – | – | 1.3 | – | – | – | – | – | – | – | – | <125
